Converted amounts (≈) assume the structure as drawn.
B1: Beta-lactamase OXA-7 (Escherichia coli), P35695 (protein)
chain: MKTFAAYVITACLSSTALASSITENTFWNKEFSAEAVNGVFVLCKSSSKLACATNNLARASKEYLPASTFKIPNAIIGLETGVIKNEHQIFKWDGKPRAMKQWERDLSLRGAIQVSAVPVFQQIAREVGEVRMQKYLKKFSYGNQNISGGIDKFWLEGQLRISAVNQVEFLESLFLNKLSASKENQLIVKEALVTEAPEYLVHSKTGFSGVGTESNPGVAWWVGWVEKGAEVYFFAFNMDIDNENKLPLRKSIPTKIMASEGIIGG

Experiments:
[1] = Permeability across Escherichia coli HN1157/pHSG576oxa7 assessed as permeability coefficient in presence of proton uncoupler carbonyl cyanide meta-chlorophenylhydrazone; assay type: ADME, organism-based; conditions: not told, read-out: permeability
[2] = Lipophilicity, log P of the compound; assay type: physicochemical; conditions: octanol/water
Escherichia coli [3] = test: Antimicrobial activity against Escherichia coli HN1157/pHSG576oxa7 assessed as minimal drug concentration; assay type: functional
Outline: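 The inoculum was grown overnight in modified LB broth with 10 μg/ml chloramphenicol to keep the plasmid, diluted to OD660 0.1 and streaked across the gradient. Plates were read after overnight incubation at 30°C.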

Escherichia coli [4] = test: Antimicrobial activity against Escherichia coli HN1157/pHSG576oxa7; assay type: functional
Escherichia coli [5] = conditions: HN1157
[6] = substrate: CC1(C)S[C@@H]2[C@H](NC(=O)COc3ccccc3)C(=O)N2[C@H]1C(=O)O; test: (§1) Activity at Escherichia coli isolate 7181 beta-lactamase OXA-7
Outline: (§2)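 Crude sonicates of E. coli HN1157 carrying low-copy pHSG576oxa7, grown 14 h at 30°C in modified LB with 10 μg/ml chloramphenicol (plus 0.1% glucose for some substrates). Extract equals OD600 0.025 cells (9.38 μg dry weight/ml) in 50 mM potassium phosphate, pH 7.0, 5 mM MgCl2. Penicillin hydrolysis stopped with TCA at 2 min. Microiodometric OD592 read after 30 min, minus a zero-time TCA blank. Km and Vmax expressed per mg cell dry weight.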

[7] = substrate: CC1(C)S[C@@H]2[C@H](NC(=O)[C@H](NC(=O)N3CCN(S(C)(=O)=O)C3=O)c3ccccc3)C(=O)N2[C@H]1C(=O)O; test: as §1; outline: as §2
[8] = substrate: CC1(C)S[C@@H]2[C@H](NC(=O)[C@H](NC(=O)N3CCNC3=O)c3ccccc3)C(=O)N2[C@H]1C(=O)O; test: as §1; outline: as §2
[9] = substrate: CCN1CCN(C(=O)N[C@@H](C(=O)N[C@@H]2C(=O)N3[C@@H]2SC(C)(C)[C@@H]3C(=O)O)c2ccccc2)C(=O)C1=O; test: as §1; outline: as §2
[10] = substrate: Cc1onc(-c2c(Cl)cccc2Cl)c1C(=O)N[C@@H]1C(=O)N2[C@@H]1SC(C)(C)[C@@H]2C(=O)O; test: as §1; outline: as §2
[11] = substrate: Cc1onc(-c2ccccc2)c1C(=O)N[C@@H]1C(=O)N2[C@@H]1SC(C)(C)[C@@H]2C(=O)O; test: as §1; outline: as §2
[12] = substrate: Cc1onc(-c2ccccc2Cl)c1C(=O)N[C@@H]1C(=O)N2[C@@H]1SC(C)(C)[C@@H]2C(=O)O; test: as §1; outline: as §2

| Molecule | Papp [1] [×10⁻⁶ cm/s] | logP [2] | Activity (Escherichia coli [3]) [µM] | MIC (Escherichia coli [4]) [µg/mL] | K0.5 (Escherichia coli [5]) [µM] | Km [6] [µM] | Km [7] [µM] | Km [8] [µM] | Km [9] [µM] | Km [10] [µM] | Km [11] [µM] | Km [12] [µM] |
| --- | --- | --- | --- | --- | --- | --- | --- | --- | --- | --- | --- | --- |
| Cc1onc(-c2ccccc2Cl)c1C(=O)N[C@@H]1C(=O)N2[C@@H]1SC(C)(C)[C@@H]2C(=O)O [CLOXACILLIN] | 60 | 2.8 | 11 | 295 (≈ 677 µM) | 0.91 | – | – | – | – | – | – | – |
| Cc1onc(-c2c(Cl)cccc2Cl)c1C(=O)N[C@@H]1C(=O)N2[C@@H]1SC(C)(C)[C@@H]2C(=O)O [DICLOXACILLIN] | 60 | 3.4 | 39 | 560 (≈ 1190 µM) | 0.53 | – | – | – | – | – | – | – |
| CC1(C)S[C@@H]2[C@H](NC(=O)[C@H](NC(=O)N3CCNC3=O)c3ccccc3)C(=O)N2[C@H]1C(=O)O [AZLOCILLIN] | 40 | 0.71 | 1.3 | 44 (≈ 95.3 µM) | 1.06 | – | – | – | – | – | – | – |
| CC1(C)S[C@@H]2[C@H](NC(=O)[C@H](N)c3ccccc3)C(=O)N2[C@H]1C(=O)O [AMPICILLIN] | – | -1.03 | 2.9 | 39 (≈ 112 µM) | – | – | – | – | – | – | – | – |
| CC1(C)S[C@@H]2[C@H](NC(=O)COc3ccccc3)C(=O)N2[C@H]1C(=O)O [PENICILLIN V] | 70 | 1.54 | 33 | 178 (≈ 508 µM) | 0.82 | – | – | – | – | – | – | – |
| CC1(C)S[C@@H]2[C@H](NC(=O)[C@H](NC(=O)N3CCN(S(C)(=O)=O)C3=O)c3ccccc3)C(=O)N2[C@H]1C(=O)O [MEZLOCILLIN] | 50 | 0.67 | 1.1 | 30 (≈ 55.6 µM) | 1.08 | – | – | – | – | – | – | – |
| Cc1onc(-c2ccccc2)c1C(=O)N[C@@H]1C(=O)N2[C@@H]1SC(C)(C)[C@@H]2C(=O)O [OXACILLIN] | 60 | 2.1 | 12 | 282 (≈ 702 µM) | 0.97 | – | – | – | – | – | – | – |
| CCN1CCN(C(=O)N[C@@H](C(=O)N[C@@H]2C(=O)N3[C@@H]2SC(C)(C)[C@@H]3C(=O)O)c2ccccc2)C(=O)C1=O [PIPERACILLIN] | 30 | 0.45 | 1.2 | 46 (≈ 88.9 µM) | 1.06 | – | – | – | – | – | – | – |
| B1 | – | – | – | – | – | 29 | 29 | 18 | 34 | 34 | 52 | 31 |

Source: ChEMBL document CHEMBL1255430, “Kinetic parameters of efflux of penicillins by the multidrug efflux transporter AcrAB-TolC of Escherichia coli” (Antimicrob Agents Chemother, 2010)
